Measurements as given in ChEMBL document CHEMBL2406979, “Antitumor activity of 2-hydroxycinnamaldehyde for human colon cancer cells through suppression of β-catenin signaling” (J Nat Prod, 2013).
Activity calls are given as the source filed them. The calls are words filed in the database; no cut-off is given here.

System: HEK293
Experiment: Inhibition of Wnt/beta-catenin (unknown origin) signaling pathway expressed in HEK293 cells assessed as inhibition of TCF4 transcriptional activity at 5 to 40 uM after 24 hrs by TOPflash reporter gene assay
Format: cell-based
Conditions: Homo sapiens
How it was run: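 HEK293 cells seeded at 1.5 × 10^4 per well and cotransfected (Lipofectamine 2000) with TOPflash luciferase reporter 0.1 μg, Renilla 0.005 μg for normalization, pcDNA β-catenin 0.02 μg and TCF4 expression vector 0.004 μg to activate Wnt; 24 h later treated with compound or solvent for 24 h; dual luciferase read-out, Renilla-normalized, relative to vehicle; triplicate.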

With `COc1ccccc1/C=C/C=O` as the compound, how does the inhibition read?
Its inhibition is “Active”.
